Measured values taken from ChEMBL document CHEMBL3046016, “Antifeedant and growth inhibitory effects of some neo-clerodane diterpenoids isolated from Clerodendron species (Verbenaceae) on Earias vitella and Spodoptera litura” (2003).

Key:
Assay type in all cases: functional
[1] = system: Earias vittella; assay: Insecticidal activity against third-instar larval stage of Earias vitella assessed as total larval duration time at 10 ug/cm3 administered through artificial diet containing Abelmoschus esculentus seed powder (reference value: 8.2 +/- 0.48 days)
[2] = system: Spodoptera litura; assay: Antifeedant activity against third-instar larval stage of Spodoptera litura in compound-treated castor leaves assessed as decrease in diet consumption at 5 ug/cm2 after 24 hr by no-choice leaf disk assay relative to acetone-treated control; design: scale not given: the % may be the effect or the level left
In short: (§1)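 Larvae were reared on castor leaves at 25 ± 2 °C. In a no-choice test, compound in acetone was painted on the abaxial side of castor leaf disks and air-dried. Five freshly molted third-instar larvae, starved 4 h, were placed per Petri dish with wet cotton. There were five replicates. After 24 h, consumed leaf area was read on a leaf area meter. %AF = 100 − (treated/control)×100.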

[3] = system: Spodoptera litura; assay: Antifeedant activity against third-instar larval stage of Spodoptera litura in compound-treated castor leaves assessed as decrease in diet consumption at 10 ug/cm2 after 24 hr by no-choice leaf disk assay relative to acetone-treated control; design: scale not given: the % may be the effect or the level left; in short: as §1
[4] = system: Spodoptera littoralis; assay: Antifeedant activity against Spodoptera littoralis assessed as decrease in diet consumption at 200 ppm after 2 hr by leaf disk assay relative to control; design: scale not given: the % may be the effect or the level left
[5] = system: Spodoptera litura; assay: Insecticidal activity against female adult Spodoptera litura in compound-treated castor leaves assessed as adult longevity time at 5 ug/cm2 (reference value: 10 +/- 0.63 days)
[6] = system: Spodoptera litura; assay: Insecticidal activity against female adult Spodoptera litura in compound-treated castor leaves assessed as adult longevity time at 10 ug/cm2 (reference value: 10 +/- 0.63 days)
[7] = system: Spodoptera litura; assay: Insecticidal activity against male adult Spodoptera litura in compound-treated castor leaves assessed as adult longevity time at 5 ug/cm2 (reference value: 9.4 +/- 0.48 days)
[8] = system: Spodoptera litura; assay: Insecticidal activity against male adult Spodoptera litura in compound-treated castor leaves assessed as adult longevity time at 10 ug/cm2 (reference value: 9.4 +/- 0.48 days)
[9] = system: Spodoptera litura; assay: Insecticidal activity against adult Spodoptera litura in compound-treated castor leaves assessed as adult deformity at 5 ug/cm2 relative to control
[10] = system: Spodoptera litura; assay: Insecticidal activity against adult Spodoptera litura in compound-treated castor leaves assessed as adult deformity at 10 ug/cm2 relative to control
[11] = system: Spodoptera litura; assay: Insecticidal activity against adult Spodoptera litura in compound-treated castor leaves assessed as adult emergence at 5 ug/cm2 relative to control
[12] = system: Spodoptera litura; assay: Insecticidal activity against adult Spodoptera litura in compound-treated castor leaves assessed as adult emergence at 10 ug/cm2 relative to control
[13] = system: Spodoptera litura; assay: Insecticidal activity against pupal stage of Spodoptera litura in compound-treated castor leaves assessed as pupal mortality at 5 ug/cm2 relative to control
[14] = system: Spodoptera litura; assay: Insecticidal activity against pupal stage of Spodoptera litura in compound-treated castor leaves assessed as pupal mortality at 10 ug/cm2 relative to control
[15] = system: Spodoptera litura; assay: Insecticidal activity against pupal stage of Spodoptera litura in compound-treated castor leaves assessed as pupal weight at 5 ug/cm2 (reference value: 302.4 +/- 5.9 mg)
[16] = system: Spodoptera litura; assay: Insecticidal activity against pupal stage of Spodoptera litura in compound-treated castor leaves assessed as pupal weight at 10 ug/cm2 (reference value: 302.4 +/- 5.9 mg)
[17] = system: Spodoptera litura; assay: Insecticidal activity against pupal stage of Spodoptera litura in compound-treated castor leaves assessed as pupal duration time at 5 ug/cm2 (reference value: 9.2 +/- 0.74 days)
[18] = system: Spodoptera litura; assay: Insecticidal activity against pupal stage of Spodoptera litura in compound-treated castor leaves assessed as pupal duration time at 10 ug/cm2 (reference value: 9.2 +/- 0.74 days)
[19] = system: Spodoptera litura; assay: Insecticidal activity against third-instar larval stage of Spodoptera litura in compound-treated castor leaves assessed as larval mortality at 5 ug/cm2 relative to control
[20] = system: Spodoptera litura; assay: Insecticidal activity against third-instar larval stage of Spodoptera litura in compound-treated castor leaves assessed as larval mortality at 10 ug/cm2 relative to control
[21] = system: Spodoptera litura; assay: Insecticidal activity against third-instar larval stage of Spodoptera litura in compound-treated castor leaves assessed as total larval duration time at 5 ug/cm2 (reference value: 12.4 +/- 0.48 days)
[22] = system: Spodoptera litura; assay: Insecticidal activity against third-instar larval stage of Spodoptera litura in compound-treated castor leaves assessed as total larval duration time at 10 ug/cm2 (reference value: 12.4 +/- 0.48 days)
[23] = system: Earias vittella; assay: Insecticidal activity against female adult Earias vitella assessed as adult longevity time at 5 ug/cm3 administered through artificial diet containing Abelmoschus esculentus seed powder (reference value: 8.6 +/- 0.48 days)
[24] = system: Earias vittella; assay: Insecticidal activity against female adult Earias vitella assessed as adult longevity time at 10 ug/cm3 administered through artificial diet containing Abelmoschus esculentus seed powder (reference value: 8.6 +/- 0.48 days)
[25] = system: Earias vittella; assay: Insecticidal activity against male adult Earias vitella assessed as adult longevity time at 5 ug/cm3 administered through artificial diet containing Abelmoschus esculentus seed powder (reference value: 8.2 +/- 0.4 days)
[26] = system: Earias vittella; assay: Insecticidal activity against male adult Earias vitella assessed as adult longevity time at 10 ug/cm3 administered through artificial diet containing Abelmoschus esculentus seed powder (reference value: 8.2 +/- 0.4 days)
[27] = system: Earias vittella; assay: Insecticidal activity against adult Earias vitella assessed as adult deformity at 10 ug/cm3 administered through artificial diet containing Abelmoschus esculentus seed powder (reference value: 4%)
[28] = system: Earias vittella; assay: Insecticidal activity against adult Earias vitella assessed as adult deformity at 5 ug/cm3 administered through artificial diet containing Abelmoschus esculentus seed powder (reference value: 4%)
[29] = system: Earias vittella; assay: Insecticidal activity against adult Earias vitella assessed as adult emergence at 5 ug/cm3 administered through artificial diet containing Abelmoschus esculentus seed powder (reference value: 88%)
[30] = system: Earias vittella; assay: Insecticidal activity against adult Earias vitella assessed as adult emergence at 10 ug/cm3 administered through artificial diet containing Abelmoschus esculentus seed powder (reference value: 88%)
[31] = system: Earias vittella; assay: Insecticidal activity against pupal stage of Earias vitella assessed as pupal mortality at 5 ug/cm3 administered through artificial diet containing Abelmoschus esculentus seed powder (reference value: 8%)
[32] = system: Earias vittella; assay: Insecticidal activity against pupal stage of Earias vitella assessed as pupal mortality at 10 ug/cm3 administered through artificial diet containing Abelmoschus esculentus seed powder (reference value: 8%)
[33] = system: Earias vittella; assay: Insecticidal activity against pupal stage of Earias vitella assessed as pupal weight at 5 ug/cm3 administered through artificial diet containing Abelmoschus esculentus seed powder (reference value: 88.2 +/- 4.01 mg)
[34] = system: Earias vittella; assay: Insecticidal activity against pupal stage of Earias vitella assessed as pupal weight at 10 ug/cm3 administered through artificial diet containing Abelmoschus esculentus seed powder (reference value: 88.2 +/- 4.01 mg)
[35] = system: Earias vittella; assay: Insecticidal activity against pupal stage of Earias vitella assessed as pupal duration time at 5 ug/cm3 administered through artificial diet containing Abelmoschus esculentus seed powder (reference value: 6.4 +/- 0.21 days)
[36] = system: Earias vittella; assay: Antifeedant activity against third-instar larval stage of Earias vitella assessed as decrease in diet consumption at 5 ug/cm3 administered through artificial diet containing Abelmoschus esculentus seed powder after 24 hr relative to acetone-treated control; design: scale not given: the % may be the effect or the level left
In short: (§2)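 Artificial diet was modified Klein medium with bhendi (Abelmoschus esculentus) seed powder in place of alfalfa. Compound in acetone was mixed into bhendi meal 12 h before diet preparation so the solvent evaporated. One 3 g diet cube was given to five freshly molted third-instar larvae in a muslin-covered container. After 24 h the cubes were weighed. %AF = 100 − (treated/control)×100.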

[37] = system: Earias vittella; assay: Antifeedant activity against third-instar larval stage of Earias vitella assessed as decrease in diet consumption at 10 ug/cm3 administered through artificial diet containing Abelmoschus esculentus seed powder after 24 hr relative to acetone-treated control; design: scale not given: the % may be the effect or the level left; in short: as §2
[38] = system: Earias vittella; assay: Insecticidal activity against pupal stage of Earias vitella assessed as pupal duration time at 10 ug/cm3 administered through artificial diet containing Abelmoschus esculentus seed powder (reference value: 6.4 +/- 0.21 days)
[39] = system: Earias vittella; assay: Insecticidal activity against third-instar larval stage of Earias vitella assessed as larval mortality at 10 ug/cm3 administered through artificial diet containing Abelmoschus esculentus seed powder (reference value: 4%)
[40] = system: Earias vittella; assay: Insecticidal activity against third-instar larval stage of Earias vitella assessed as larval mortality at 5 ug/cm3 administered through artificial diet containing Abelmoschus esculentus seed powder (reference value: 4%)
[41] = system: Earias vittella; assay: Insecticidal activity against third-instar larval stage of Earias vitella assessed as total larval duration time at 5 ug/cm3 administered through artificial diet containing Abelmoschus esculentus seed powder (reference value: 8.2 +/- 0.48 days)
[42] = system: Spodoptera littoralis; assay: Antifeedant activity against Spodoptera littoralis assessed as decrease in diet consumption at 50 ppm after 2 hr by leaf disk assay relative to control; design: scale not given: the % may be the effect or the level left

## CC(=O)OC[C@@]12[C@@H](OC(C)=O)C[C@@H](C)[C@](C)([C@@H]3C[C@H]4C=CO[C@H]4O3)[C@H]1CC[C@H](OC(C)=O)[C@]21CO1 [3-EPICARYOPTIN]
[1]
  Time: 10.3 days
[2]
  Activity: 73.4%
[3]
  Activity: 82.6%
[4]
  Activity: 100%
[5]
  Time: 7.2 days
[6]
  Time: 6 days
[7]
  Time: 7.4 days
[8]
  Time: 6.4 days
[9]
  Activity: 8.8%
[10]
  Activity: 12.8%
[11]
  Activity: 64.8%
[12]
  Activity: 56.8%
[13]
  mortality at 5 µg/cm2: 26.5%
[14]
  mortality at 10 µg/cm2: 30%
[15]
  Activity: 261.6 mg
[16]
  Activity: 250.2 mg
[17]
  Time: 11 days
[18]
  Time: 11.8 days
[19]
  mortality at 5 µg/cm2: 24%
[20]
  mortality at 10 µg/cm2: 36%
[21]
  Time: 14 days
[22]
  Time: 14.5 days
[23]
  Time: 6.2 days
[24]
  Time: 5.8 days
[25]
  Time: 5.8 days
[26]
  Time: 5.6 days
[27]
  Activity: 8%
[28]
  Activity: 8%
[29]
  Activity: 60.4%
[30]
  Activity: 52%
[31]
  mortality: 30%
[32]
  mortality: 40%
[33]
  Activity: 57.4 mg
[34]
  Activity: 53.2 mg
[35]
  Time: 8.8 days
[36]
  Activity: 73%
[37]
  Activity: 79.76%
[38]
  Time: 10.2 days
[39]
  mortality: 12%
[40]
  mortality: 8%
[41]
  Time: 10 days

## CC(=O)OC[C@@]12[C@@H](OC(C)=O)C[C@@H](C)[C@](C)([C@@H]3C[C@H]4C=CO[C@H]4O3)[C@H]1C[C@@H](O)[C@H](OC(=O)C(C)(C)OC(C)=O)[C@]21CO1 [CLERODENDRIN C]
[1]
  Time: 8.2 days
[2]
  Activity: 56%
[3]
  Activity: 65%
[5]
  Time: 8.9 days
[6]
  Time: 8.2 days
[7]
  Time: 9.2 days
[8]
  Time: 8.5 days
[9]
  Activity: 4%
[10]
  Activity: 8%
[11]
  Activity: 76%
[12]
  Activity: 69.6%
[13]
  mortality at 5 µg/cm2: 20.2%
[14]
  mortality at 10 µg/cm2: 22.7%
[15]
  Activity: 289.8 mg
[16]
  Activity: 282.2 mg
[17]
  Time: 10 days
[18]
  Time: 10.6 days
[19]
  mortality at 5 µg/cm2: 12.5%
[20]
  mortality at 10 µg/cm2: 14%
[21]
  Time: 12.5 days
[22]
  Time: 12.5 days
[23]
  Time: 7.6 days
[24]
  Time: 7.2 days
[25]
  Time: 7 days
[26]
  Time: 6.8 days
[27]
  Activity: 8%
[28]
  Activity: 4%
[29]
  Activity: 76%
[30]
  Activity: 70.5%
[31]
  mortality: 20%
[32]
  mortality: 22.5%
[33]
  Activity: 69 mg
[34]
  Activity: 66.2 mg
[35]
  Time: 7.2 days
[36]
  Activity: 31%
[37]
  Activity: 41.54%
[38]
  Time: 7.8 days
[39]
  mortality: 8%
[40]
  mortality: 4%
[41]
  Time: 8.4 days

## CC(=O)OC[C@@]12[C@@H](OC(C)=O)C[C@@H](C)[C@](C)([C@@H]3C[C@H]4C=CO[C@H]4O3)[C@H]1CCC[C@]21CO1 [CLERODIN]
[1]
  Time: 9.9 days
[2]
  Activity: 72%
[3]
  Activity: 80%
[42]
  Activity: 100%
[5]
  Time: 8 days
[6]
  Time: 7 days
[7]
  Time: 8.4 days
[8]
  Time: 8 days
[9]
  Activity: 8%
[10]
  Activity: 9.6%
[11]
  Activity: 64%
[12]
  Activity: 63.2%
[13]
  mortality at 5 µg/cm2: 27%
[14]
  mortality at 10 µg/cm2: 27%
[15]
  Activity: 270.2 mg
[16]
  Activity: 250.2 mg
[17]
  Time: 10.9 days
[18]
  Time: 11.6 days
[19]
  mortality at 5 µg/cm2: 24.5%
[20]
  mortality at 10 µg/cm2: 35.2%
[21]
  Time: 14.3 days
[22]
  Time: 14.8 days
[23]
  Time: 6.8 days
[24]
  Time: 6.6 days
[25]
  Time: 6.6 days
[26]
  Time: 6.4 days
[27]
  Activity: 8%
[28]
  Activity: 4%
[29]
  Activity: 68.6%
[30]
  Activity: 60%
[31]
  mortality: 28.5%
[32]
  mortality: 32%
[33]
  Activity: 60.4 mg
[34]
  Activity: 58 mg
[35]
  Time: 7.2 days
[36]
  Activity: 62.87%
[37]
  Activity: 72.13%
[38]
  Time: 8 days
[39]
  mortality: 8%
[40]
  mortality: 4%
[41]
  Time: 9.4 days
